The source made the active and inactive calls. No cut-off for these calls is given here.
Columns and labels:
HL-60 [1] = experiment: Cell cycle arrest in human HL60 cells assessed as accumulation at G2 phase at 40 uM after 24 hrs by propidium iodide staining-based FACS flow cytometric analysis (reference value: 1%); format: functional
In short: (§1)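 HL-60 cells seeded at 0.44 × 10^6/mL and exposed to 10, 20, 30 or 40 μM for 24 h. Cells were pelleted at 400g, washed in ice-cold PBS and fixed overnight in ice-cold 70% ethanol at 4 °C. They were treated with RNase (0.2 mg/mL) for 1 h at 37 °C, then stained with PI (10 μg/mL) for 30 min in the dark. Flow cytometry collected 10 000 events (FL2-A vs FL2-W). Sub-G0, G1, S and G2 fractions were fitted by modelling software.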

HL-60 [2] = experiment: Cell cycle arrest in human HL60 cells assessed as accumulation at S phase at 40 uM after 24 hrs by propidium iodide staining-based FACS flow cytometric analysis (reference value: 54%); format: functional; in short: as §1
HL-60 [3] = experiment: Cell cycle arrest in human HL60 cells assessed as accumulation at G1 phase at 40 uM after 24 hrs by propidium iodide staining-based FACS flow cytometric analysis (reference value: 45%); format: functional; in short: as §1
HL-60 [4] = experiment: Cell cycle arrest in human HL60 cells assessed as accumulation at G2 phase at 30 uM after 24 hrs by propidium iodide staining-based FACS flow cytometric analysis (reference value: 1%); format: functional; in short: as §1
HL-60 [5] = experiment: Cell cycle arrest in human HL60 cells assessed as accumulation at sub-G0 phase at 40 uM after 24 hrs by propidium iodide staining-based FACS flow cytometric analysis (reference value: 3%); format: functional; in short: as §1
HL-60 [6] = experiment: Cell cycle arrest in human HL60 cells assessed as accumulation at S phase at 30 uM after 24 hrs by propidium iodide staining-based FACS flow cytometric analysis (reference value: 54%); format: functional; in short: as §1
HL-60 [7] = experiment: Cell cycle arrest in human HL60 cells assessed as accumulation at G1 phase at 30 uM after 24 hrs by propidium iodide staining-based FACS flow cytometric analysis (reference value: 45%); format: functional; in short: as §1
HL-60 [8] = experiment: Cell cycle arrest in human HL60 cells assessed as accumulation at sub-G0 phase at 30 uM after 24 hrs by propidium iodide staining-based FACS flow cytometric analysis (reference value: 3%); format: functional; in short: as §1
HL-60 [9] = experiment: Cell cycle arrest in human HL60 cells assessed as accumulation at G2 phase at 20 uM after 24 hrs by propidium iodide staining-based FACS flow cytometric analysis (reference value: 1%); format: functional; in short: as §1
HL-60 [10] = experiment: Cell cycle arrest in human HL60 cells assessed as accumulation at S phase at 20 uM after 24 hrs by propidium iodide staining-based FACS flow cytometric analysis (reference value: 54%); format: functional; in short: as §1
HL-60 [11] = experiment: Cell cycle arrest in human HL60 cells assessed as accumulation at G1 phase at 20 uM after 24 hrs by propidium iodide staining-based FACS flow cytometric analysis (reference value: 45%); format: functional; in short: as §1
HL-60 [12] = experiment: Cell cycle arrest in human HL60 cells assessed as accumulation at sub-G0 phase at 20 uM after 24 hrs by propidium iodide staining-based FACS flow cytometric analysis (reference value: 3%); format: functional; in short: as §1
HL-60 [13] = experiment: Cell cycle arrest in human HL60 cells assessed as accumulation at G2 phase at 10 uM after 24 hrs by propidium iodide staining-based FACS flow cytometric analysis (reference value: 1%); format: functional; in short: as §1
HL-60 [14] = experiment: Cell cycle arrest in human HL60 cells assessed as accumulation at S phase at 10 uM after 24 hrs by propidium iodide staining-based FACS flow cytometric analysis (reference value: 54%); format: functional; in short: as §1
HL-60 [15] = experiment: Cell cycle arrest in human HL60 cells assessed as accumulation at G1 phase at 10 uM after 24 hrs by propidium iodide staining-based FACS flow cytometric analysis (reference value: 45%); format: functional; in short: as §1
HL-60 [16] = experiment: Cell cycle arrest in human HL60 cells assessed as accumulation at sub-G0 phase at 10 uM after 24 hrs by propidium iodide staining-based FACS flow cytometric analysis (reference value: 3%); format: functional; in short: as §1
PC-3 = experiment: Cytotoxicity against human PC3 cells after 48 hrs by MTT assay; format: functional, cell-based; conditions: PC-3, 48 h
In short: (§2)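 Cell lines from NCI, grown in RPMI1640 or MEM with 10% heat-inactivated FBS at 37 °C under 5% CO2. Seeded at 6000 cells/well overnight, then exposed to 1, 10, 30, 50 and 100 μM for 48 h. MTT (2.5 mg/mL) added for 3 h, formazan dissolved in DMSO, OD read at 540 nm (ref 620 nm). Growth taken as treated vs untreated absorbance, giving IC50.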

HL-60 [17] = experiment: Cytotoxicity against human HL60 cells after 48 hrs by MTT assay; format: functional, cell-based; conditions: HL-60, 48 h; in short: as §2
MIA PaCa-2 = experiment: Cytotoxicity against human MIAPaCa2 cells after 48 hrs by MTT assay; format: functional, cell-based; conditions: MIA PaCa-2, 48 h; in short: as §2
COLO 205 = experiment: Cytotoxicity against human COLO205 cells after 48 hrs by MTT assay; format: functional, cell-based; conditions: COLO 205, 48 h; in short: as §2
HepG2 = experiment: Cytotoxicity against human HepG2 cells after 48 hrs by MTT assay; format: functional, cell-based; conditions: HepG2, 48 h; in short: as §2
HL-60 [18] = experiment: Induction of apoptosis in human HL60 cells assessed as formation of scattered apoptotic bodies at 20 to 40 uM after 24 hrs by fluorescence microscopic analysis; format: functional, cell-based
In short: (§3)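 After 24 h exposure, HL-60 cells were pelleted at 400g, washed twice in PBS and fixed in cold acetic acid–methanol (1:3) for 3 h on ice. They were spread on slides and dried overnight at room temperature. Staining used Hoechst 33258 (5 μg/mL in 0.45 M disodium phosphate/0.01 M citric acid/0.05% Tween 20) for 30 min at room temperature. Slides were mounted in PBS–glycerol and viewed by fluorescence microscopy at 30× for condensed nuclei and apoptotic bodies.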

HL-60 [19] = experiment: Induction of apoptosis in human HL60 cells assessed as nuclear condensation at 20 to 40 uM after 24 hrs by fluorescence microscopic analysis; format: functional, cell-based; in short: as §3
HL-60 [20] = experiment: Induction of apoptosis in human HL60 cells assessed as shrinkage of cell size at 20 to 40 uM after 24 hrs by fluorescence microscopic analysis; format: functional, cell-based; in short: as §3
HL-60 [21] = experiment: Induction of apoptosis in human HL60 cells assessed as cell wall deformation at 20 to 40 uM after 24 hrs by fluorescence microscopic analysis; format: functional, cell-based; in short: as §3
HL-60 [22] = experiment: Induction of apoptosis in human HL60 cells assessed as vesicle formation at 10 to 40 uM after 24 hrs by phase contrast microscopic analysis; format: functional, cell-based
In short: (§4)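 HL-60 cells were exposed to the test concentrations for 24 h. Unstained cells were then photographed under phase-contrast microscopy to assess cellular morphology.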

HL-60 [23] = experiment: Induction of apoptosis in human HL60 cells assessed as blebbing of cell wall at 10 to 40 uM after 24 hrs by phase contrast microscopic analysis; format: functional, cell-based; in short: as §4
HL-60 [24] = experiment: Induction of mitochondrial membrane potential loss in human HL60 cells at 40 uM after 24 hrs by rhodamine-123 staining-based FACS flow cytometric analysis (reference value: 5%); format: functional
HL-60 [25] = experiment: Induction of mitochondrial membrane potential loss in human HL60 cells at 30 uM after 24 hrs by rhodamine-123 staining-based FACS flow cytometric analysis (reference value: 5%); format: functional
HL-60 [26] = experiment: Induction of mitochondrial membrane potential loss in human HL60 cells at 20 uM after 24 hrs by rhodamine-123 staining-based FACS flow cytometric analysis (reference value: 5%); format: functional
HL-60 [27] = experiment: Induction of mitochondrial membrane potential loss in human HL60 cells at 10 uM after 24 hrs by rhodamine-123 staining-based FACS flow cytometric analysis (reference value: 5%); format: functional
HL-60 [28] = experiment: Cell cycle arrest in human HL60 cells assessed as accumulation at sub-G0 phase after 24 hrs by propidium iodide staining-based FACS flow cytometric analysis; format: functional
In short: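 HL-60 cells at 0.44 × 10^6/mL treated at 10, 20, 30 and 40 μM for 24 h. Collected at 400g, then fixed overnight in ice-cold 70% ethanol at 4 °C. RNase (0.2 mg/mL) at 37 °C for 1 h, then PI (10 μg/mL) for 30 min in the dark. Flow cytometry on 10 000 events, FL2-A vs FL2-W. Sub-G0 fraction taken as apoptotic.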

Row | SMILES | Activity (HL-60 [1]) [%] | Activity (HL-60 [2]) [%] | Activity (HL-60 [3]) [%] | Activity (HL-60 [4]) [%] | Activity (HL-60 [5]) [%] | Activity (HL-60 [6]) [%] | Activity (HL-60 [7]) [%] | Activity (HL-60 [8]) [%] | Activity (HL-60 [9]) [%] | Activity (HL-60 [10]) [%] | Activity (HL-60 [11]) [%] | Activity (HL-60 [12]) [%] | Activity (HL-60 [13]) [%] | Activity (HL-60 [14]) [%] | Activity (HL-60 [15]) [%] | IC50 (PC-3) [µM] | IC50 (HL-60 [17]) [µM] | IC50 (MIA PaCa-2) [µM] | IC50 (COLO 205) [µM] | IC50 (HepG2) [µM] | also measured
1 | CC(=O)c1c(O)c(C)c(O)c(Cc2c(O)c(CC=C(C)C)c(O)c3c2O[C@H](c2ccccc2)CC3=O)c1O | 18 | 22 | 60 | 7 | 55 | 16 | 77 | 29 | 4 | 18 | 78 | 26 | 5 | 20 | 75 | > 20 | 16 | 9 | > 20 | > 20 | Activity (HL-60 [16]): 14%; Activity (HL-60 [18]): Active; Activity (HL-60 [19]): Active; Activity (HL-60 [20]): Active; Activity (HL-60 [21]): Active; Activity (HL-60 [22]): Active; Activity (HL-60 [23]): Active; Activity (HL-60 [24]): 43%; Activity (HL-60 [25]): 25%; Activity (HL-60 [26]): 12%; Activity (HL-60 [27]): 6%
2 | CC(=O)c1c(O)c(C)c(O)c(Cc2c(O)c3c(c(C(=O)/C=C/c4ccccc4)c2O)OC(C)(C)C=C3)c1O [ROTTLERIN] | 4 | 63 | 33 | 12 | 84 | 46 | 42 | 80 | 12 | 31 | 58 | 64 | 7 | 26 | 67 | > 20 | 9 | 8 | > 20 | > 20 | Activity (HL-60 [16]): 19.6%; Activity (HL-60 [18]): Active; Activity (HL-60 [19]): Active; Activity (HL-60 [20]): Active; Activity (HL-60 [21]): Active; Activity (HL-60 [22]): Active; Activity (HL-60 [23]): Active; Activity (HL-60 [28]): Dose-dependent effect; Activity (HL-60 [24]): 89%; Activity (HL-60 [25]): 61%; Activity (HL-60 [26]): 28%; Activity (HL-60 [27]): 18%
3 | CC[C@@]1(O)C(=O)OCc2c1cc1n(c2=O)Cc2cc3ccccc3nc2-1 [CAMPTOTHECIN] | – | – | – | – | – | – | – | – | – | – | – | – | – | – | – | 1.2 | 0.06 | 0.19 | 0.05 | 0.2 | –
4 | CC1(C)C=Cc2c(OCc3ccccc3)cc(O)c(C(=O)/C=C/c3ccccc3)c2O1 | 12 | 42 | 46 | 8 | 83 | 49 | 43 | 39 | 8 | 48 | 45 | 9 | 6 | 54 | 40 | > 20 | 15 | > 20 | > 20 | > 20 | Activity (HL-60 [16]): 3%; Activity (HL-60 [18]): Active; Activity (HL-60 [19]): Active; Activity (HL-60 [20]): Active; Activity (HL-60 [21]): Active; Activity (HL-60 [22]): Active; Activity (HL-60 [23]): Active; Activity (HL-60 [24]): 68%; Activity (HL-60 [25]): 38%; Activity (HL-60 [26]): 23%; Activity (HL-60 [27]): 6%
